For one data set, the system named is HT-29. In words: Cytotoxicity in human HT-29 cells assessed as reduction in cell viability by Cell-titer-Lumi assay. The class given is functional, cell-based. An outline of the steps:
(§1)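 Cells grown in DMEM with 10% FBS at 37 °C, 5% CO2. Seeded at 2000 cells/well, then treated across a 12-point serial dilution. Viability read after three days by CellTiter-Lumi luminescence. IC50 obtained by nonlinear least-squares regression of dose-response curves. Lines STR-authenticated and mycoplasma-free.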

In data set [1] the target is Serine/threonine-protein kinase B-raf (Homo sapiens, UniProt P15056, V600E). In words: Binding affinity to DNA-tagged BRAF (unknown origin) V600E mutant by KINOMEscan assay.
Data set [2] deals with T1, Serine/threonine-protein kinase B-raf (Homo sapiens, UniProt P15056). In words: Binding affinity to DNA-tagged BRAF (unknown origin) by KINOMEscan assay.
Data set [3] relates to A-375. In words: Cytotoxicity in human A375 cells assessed as reduction in cell viability by Cell-titer-Lumi assay. The class given is functional, cell-based. In short, it runs like this: as §1
The subject of the next data set is WI-38. In words: Cytotoxicity in human WI38 cells assessed as reduction in cell viability at 10 nM to 10 uM by Cell-titer-Lumi assay. The class given is cell-based. The settings on record: wi-38, 10 nM to 10 uM. In short, it runs like this:
as §1

The subject of a further data set is IMR-90. Description: Cytotoxicity in human IMR90 cells assessed as reduction in cell viability at 10 nM to 10 uM by Cell-titer-Lumi assay. The settings on record: imr-90, 10 nM to 10 uM. The class given is cell-based. An outline of the steps: as §1
The test system of data set [4] is Protein cereblon/Serine/threonine-protein kinase B-raf (Homo sapiens), P15056+Q96SW2 [V600E]. Description: Protac activity at CRBN/BRAF V600E mutant in human A375 cells assessed as induction of BRAF V600E mutant degradation at 1 to 1000 nM incubated for 16 hrs by immunoblotting. The class given is cell-based. An outline of the steps:
(§2)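 A375 cells (BRAF-V600E, DMEM with 10% FBS, 37 °C, 5% CO2) were exposed to DMSO or a serial dilution of degrader for 16 h. Cells were lysed in cold RIPA with protease and phosphatase inhibitors, protein was measured by BCA, and samples were run on SDS-PAGE. Blots were probed for BRAF, p-ERK1/2 and α-tubulin, detected by ECL, and bands were quantitated.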
On the technique in general: Immunoblotting shows a protein as a band on a membrane.

The next data set has as its system HaCaT. In words: Cytotoxicity in human HaCaT cells assessed as reduction in cell viability at 10 nM to 10 uM by Cell-titer-Lumi assay. The class given is cell-based. An outline of the steps:
as §1

For data set [5], the target named is T2, Protein cereblon/Serine/threonine-protein kinase B-raf (Homo sapiens) (UniProt P15056+Q96SW2). In words: Protac activity at CRBN/BRAF in human A549 cells assessed as induction of BRAF degradation at 15 to 1000 nM incubated for 16 hrs by immunoblotting. The class given is cell-based. An outline of the steps: (§3)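 A549 cells carrying wild-type BRAF (DMEM, 10% FBS) were treated with DMSO or a 3-fold serial dilution of compound for 16 h. BRAF was read by immunoblotting: RIPA lysis, BCA protein assay, SDS-PAGE, anti-BRAF antibody with α-tubulin as loading control, ECL detection and densitometric quantitation.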

For data set [6], the target named is T2, Protein cereblon/Serine/threonine-protein kinase B-raf (Homo sapiens). In words: Protac activity at CRBN/BRAF kinase domain (unknown origin) expressed in human A375 cells assessed as induction of BRAF degradation at 1 to 1000 nM incubated for 16 hrs by immunoblotting. The class given is cell-based. An outline of the steps: (§4)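 A375 lines stably expressing the BRAF-V600E or wild-type BRAF kinase domain were made by lentiviral transduction and kept in 1 µg/mL puromycin. They were treated with DMSO or a 3-fold serial dilution of compound for 16 h. Kinase-domain levels were read by immunoblotting of RIPA lysates with ECL and band quantitation.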

The test system of data set [7] is Protein cereblon/Serine/threonine-protein kinase B-raf (Homo sapiens), P15056+Q96SW2 [V600E]. In words: Protac activity at CRBN/BRAF V600E mutant in human A375 cells assessed as reduction in BRAF V600E mutant-mediated ERK phosphorylation at 1 to 1000 nM incubated for 2 hrs by immunoblotting. The class given is cell-based.
Data set [8] concerns A-375. In words: Inhibition of colony formation in human A375 cells at 40 to 1000 nM incubated for 7 days by crystal violet staining based assay. The class given is functional, cell-based. An outline of the steps: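 A375 plated at 200 cells/well, dosed the following day with DMSO or compound. After seven days, cells fixed and stained with 0.5% crystal violet, and colonies counted. Data as mean ± SD; Student's t-test against corresponding control groups.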

In data set [9] the test system is Protein cereblon/Serine/threonine-protein kinase B-raf (Homo sapiens), P15056+Q96SW2 [V600E]. In words: Protac activity at CRBN/BRAF V600E mutant in human A375 cells assessed as induction of BRAF V600E mutant degradation at 500 nM incubated for 6 hrs after 1 hr pre-treatment with 1 uM NEDD8-activating enzyme inhibitor […] by immunoblotting.
For data set [10] the test system is unchanged. In words: Protac activity at CRBN/BRAF V600E mutant in human A375 cells assessed as reduction in BRAF V600E mutant-mediated ERK phosphorylation at 1 to 1000 nM incubated for 16 hrs by immunoblotting. The class given is cell-based. An outline of the steps:
as §2

For data set [11] the test system is unchanged. In words: Protac activity at CRBN/BRAF V600E mutant in human A375 cells assessed as induction of BRAF V600E mutant degradation at 500 nM incubated for 6 hrs after 1 hr pre-treatment with 200 nM proteasome inhibitor bortezomib by immunoblotting.
The test system is the same in data set [12]. Description: Protac activity at CRBN/BRAF V600E mutant in human A375 cells assessed as induction of BRAF V600E mutant degradation at 500 nM incubated for 6 hrs after 1 hr pre-treatment with 10 uM pomalidomide by immunoblotting.
Data set [13] has the same test system. In words: Protac activity at CRBN/BRAF V600E mutant kinase domain (unknown origin) expressed in human A375 cells assessed as induction of BRAF V600E mutant degradation at 1 to 1000 nM incubated for 16 hrs by immunoblotting. The class given is cell-based. In short, it runs like this:
as §4

Data set [14] shares this test system. In words: Protac activity at CRBN/BRAF V600E mutant in human A375 cells assessed as induction of BRAF V600E mutant degradation at 500 nM incubated for 6 hrs after 1 hr pre-treatment with 20 uM proteasome inhibitor MG132 by immunoblotting.
For data set [15], the target named is T1, Serine/threonine-protein kinase B-raf. Description: Potency index, ratio of Kd for vemurafenib to Kd of test compound for binding affinity to DNA-tagged BRAF (unknown origin) by KINOMEscan assay.
Data set [16] concerns the target T2, Protein cereblon/Serine/threonine-protein kinase B-raf (Homo sapiens). In words: Protac activity at CRBN/BRAF in human A549 cells assessed as induction of BRAF degradation at 1 to 1000 nM incubated for 16 hrs by immunoblotting. The class given is cell-based. In short, it runs like this:
as §3

The subject of data set [17] is Serine/threonine-protein kinase B-raf (Homo sapiens), P15056 [V600E]. In words: Potency index, ratio of Kd for vemurafenib to Kd of test compound for binding affinity to DNA-tagged BRAF (unknown origin) V600E mutant by KINOMEscan assay.

The structures appear in SMILES notation. Active and inactive are the calls of the source. The calls are words filed in the database; no cut-off is given here.

A word on the IC50: it is the point on the concentration scale where inhibition reaches its midpoint. Broadly, the Kd is a measure of binding affinity in units of concentration. A high value points to weaker binding.

Sequence of Serine/threonine-protein kinase B-raf (Homo sapiens, UniProt P15056, V600E) (P15056 2-766 V600E limits assumed): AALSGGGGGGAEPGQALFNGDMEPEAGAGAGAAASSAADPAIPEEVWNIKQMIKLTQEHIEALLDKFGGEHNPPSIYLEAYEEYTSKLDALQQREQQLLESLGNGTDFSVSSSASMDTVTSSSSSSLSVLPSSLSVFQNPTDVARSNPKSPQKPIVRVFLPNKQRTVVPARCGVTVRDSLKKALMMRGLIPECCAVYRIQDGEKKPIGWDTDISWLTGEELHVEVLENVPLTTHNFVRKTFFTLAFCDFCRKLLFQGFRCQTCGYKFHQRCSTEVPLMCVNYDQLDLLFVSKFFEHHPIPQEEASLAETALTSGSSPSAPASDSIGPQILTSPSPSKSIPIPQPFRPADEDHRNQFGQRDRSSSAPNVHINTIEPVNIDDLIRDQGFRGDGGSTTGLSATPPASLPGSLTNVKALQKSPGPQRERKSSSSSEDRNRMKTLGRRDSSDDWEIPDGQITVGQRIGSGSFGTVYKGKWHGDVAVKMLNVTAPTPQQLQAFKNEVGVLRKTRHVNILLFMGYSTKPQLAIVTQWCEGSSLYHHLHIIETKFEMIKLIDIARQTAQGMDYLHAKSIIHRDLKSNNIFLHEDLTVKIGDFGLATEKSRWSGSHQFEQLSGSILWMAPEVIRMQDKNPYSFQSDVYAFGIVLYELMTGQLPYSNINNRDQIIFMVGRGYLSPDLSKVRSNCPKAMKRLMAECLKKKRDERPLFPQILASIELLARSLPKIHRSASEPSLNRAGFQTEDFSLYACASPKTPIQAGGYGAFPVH
T2 sequence (P15056 whole entry, looked up): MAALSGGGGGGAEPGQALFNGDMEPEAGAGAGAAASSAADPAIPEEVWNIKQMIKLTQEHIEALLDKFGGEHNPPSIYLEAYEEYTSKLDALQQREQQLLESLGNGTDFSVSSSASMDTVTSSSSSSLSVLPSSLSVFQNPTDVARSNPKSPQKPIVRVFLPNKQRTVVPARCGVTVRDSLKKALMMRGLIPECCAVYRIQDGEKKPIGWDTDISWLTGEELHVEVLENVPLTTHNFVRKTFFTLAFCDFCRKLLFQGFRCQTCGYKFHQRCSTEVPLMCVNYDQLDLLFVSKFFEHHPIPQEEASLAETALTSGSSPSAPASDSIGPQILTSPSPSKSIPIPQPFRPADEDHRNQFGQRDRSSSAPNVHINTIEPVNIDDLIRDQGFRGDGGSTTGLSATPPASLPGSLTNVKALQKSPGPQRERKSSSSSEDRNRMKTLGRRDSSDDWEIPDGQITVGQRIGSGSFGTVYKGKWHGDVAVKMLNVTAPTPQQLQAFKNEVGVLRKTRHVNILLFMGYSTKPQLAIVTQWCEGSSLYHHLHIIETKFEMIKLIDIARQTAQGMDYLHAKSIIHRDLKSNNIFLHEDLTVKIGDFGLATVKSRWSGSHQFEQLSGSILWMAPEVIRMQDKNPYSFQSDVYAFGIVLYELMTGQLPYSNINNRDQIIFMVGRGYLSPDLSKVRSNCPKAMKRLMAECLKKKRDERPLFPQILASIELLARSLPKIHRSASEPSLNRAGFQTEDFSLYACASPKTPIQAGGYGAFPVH
T2 sequence (Q96SW2 whole entry, looked up): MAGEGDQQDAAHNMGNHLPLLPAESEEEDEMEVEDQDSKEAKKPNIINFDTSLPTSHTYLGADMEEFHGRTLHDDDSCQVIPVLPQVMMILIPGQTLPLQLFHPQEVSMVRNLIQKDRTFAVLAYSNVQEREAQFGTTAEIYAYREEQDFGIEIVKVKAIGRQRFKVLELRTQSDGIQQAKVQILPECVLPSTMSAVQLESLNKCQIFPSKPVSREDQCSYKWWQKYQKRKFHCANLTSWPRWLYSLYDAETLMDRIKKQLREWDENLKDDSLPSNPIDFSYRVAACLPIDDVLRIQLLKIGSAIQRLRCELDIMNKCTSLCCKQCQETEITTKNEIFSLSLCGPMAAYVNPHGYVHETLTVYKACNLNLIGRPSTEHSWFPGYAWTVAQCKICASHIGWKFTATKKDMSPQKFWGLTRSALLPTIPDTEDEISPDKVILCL
T1 sequence (P15056 whole entry): as the sequence (P15056 whole entry, looked up) above
Sequence of Serine/threonine-protein kinase B-raf (Homo sapiens), P15056 [V600E] (P15056 whole entry V600E): as the sequence (P15056 whole entry, looked up) above, with V600E counted along it

For the compound `CCCS(=O)(=O)Nc1ccc(F)c(-n2cc(-c3cncnc3)c3nc(N(C)C4CCN(CC)CC4)ccc32)c1F` [XP-102], the IC50 with HT-29 was 1.7 nM; in the data set with A-375 [3], 6.3 nM. The Kd in [1] came out at 0.33 nM; in data set [2], 0.37 nM.
As for `CCCS(=O)(=O)Nc1ccc(F)c(C(=O)c2c[nH]c3ncc(-c4ccc(CNC(=O)CCCCNc5ccc6c(c5)C(=O)N(C5CCC(=O)N(C)C5=O)C6=O)cc4)cc23)c1F` (centres undefined), the Activity entry in the data set with WI-38, in the data set with IMR-90 and with HaCaT was “Non-Toxic” each time. Moreover, the IC50 in the data set on HT-29 was 459 nM; in the data set on A-375 [3], 492 nM. For the same compound, the dissociation constant Kd in [1] was determined as 7.3 nM; in [2] it was 5.1 nM. Also, in [4], the result was inactive.
On to `CCCS(=O)(=O)Nc1ccc(F)c(C(=O)c2c[nH]c3ncc(-c4ccc(Cl)cc4)cc23)c1F` [VEMURAFENIB], for which the half-inhibitory concentration (IC50) amounted to 164 nM with HT-29 and 116 nM in the data set on A-375 [3].
Turning to `CCCS(=O)(=O)Nc1ccc(F)c(-n2cc(-c3cncnc3)c3nc(N(C)C4CCN(C(=O)CCOCCOCCOCCNc5cccc6c5C(=O)N(C5CCC(=O)N(C)C5=O)C6=O)CC4)ccc32)c1F` (centres undefined), the Activity result with WI-38, in the data set on IMR-90 and in the data set with HaCaT was “Non-Toxic” throughout. Also, the values for the IC50 in the data set on HT-29 and with A-375 [3] were 348 nM and 190 nM, respectively. For the same compound, the values for the Kd in data set [1] and in data set [2] were 2.7 nM and 2.6 nM, respectively. The outcome in [4] was inactive.
As for `CCCS(=O)(=O)Nc1ccc(F)c(-n2cc(-c3cncnc3)c3nc(N(C)C4CCN(C(=O)CCOCCOCCOCCNc5cccc6c5C(=O)N(C5CCC(=O)NC5=O)C6=O)CC4)ccc32)c1F` (centres undefined), the outcome in [5], in [6], in data set [9], in data set [11], in data set [12] and in data set [14] was inactive. The Activity entry in the data set with WI-38 is “Non-Toxic”; in [10], “Dose-dependent effect”; in the data set with IMR-90, “Non-Toxic”; in data set [4] it was “Dose-dependent effect”; in the data set on HaCaT, “Non-Toxic”. The result in [7] and in [13] was Active. In addition, the inhibition result with A-375 [8] is “Active”. Further, the IC50 is 51 nM with HT-29 and 46.5 nM in the data set on A-375 [3]. Also, the equilibrium dissociation constant (Kd) in [1] was found to be 2 nM; in [2], 2.4 nM.
`CCCS(=O)(=O)Nc1ccc(F)c(C(=O)c2c[nH]c3ncc(-c4ccc(CNC(=O)CCCCNc5ccc6c(c5)C(=O)N(C5CCC(=O)NC5=O)C6=O)cc4)cc23)c1F` (centres undefined): the Activity result was “Non-Toxic” in the data set on WI-38; “Dose-dependent effect” in [10]; “Non-Toxic” in the data set on IMR-90; “Dose-dependent effect” in data set [4]; “Non-Toxic” in the data set with HaCaT. For the same compound, the result in [6], in [9], in [16], in data set [11], in data set [12] and in data set [14] was inactive. Further, the inhibition result in the data set with A-375 [8] is “Active”. Also, the 50% inhibitory concentration (IC50) in the data set with HT-29 is 124 nM; with A-375 [3], 500 nM. Besides, the Ratio in data set [15] and in data set [17] was 4 to 5 each time. For the same compound, the Kd was found to be 14.4 nM in data set [1] and 9.5 nM in data set [2]. Further, the result in data set [13] was Active.

Values taken from ChEMBL document CHEMBL4354871, “Discovery of Selective Small Molecule Degraders of BRAF-V600E” (J Med Chem, 2020).
